Measured values from ChEMBL document CHEMBL3243991, “Antiinflammatory agents. 1. Synthesis and antiinflammatory activity of 2-amino-3-benzoylphenylacetic acid” (J Med Chem, 1979).

Experiments:
Rattus norvegicus [1] = assay: Antiinflammatory activity in fasted male rat assessed as decrease in carrageenan-induced pleural fluid at 10 mg/kg, po after 5 hrs by Evans blue carrageenan pleural effusion assay relative to control; type: functional
In short: (§1)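 Evans blue carrageenan pleural effusion assay, run by sequential analysis. Screened first at 316 mg/kg orally alongside acetylsalicylic acid at the same dose; active agents were retested in 6 rats at one or two doses against phenylbutazone. Given by gavage (10 mL/kg) in water with 0.5% Tween 80. Pleural fluid measured in mL ± SD; % decrease taken versus vehicle control.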

Rattus norvegicus [2] = assay: Antiinflammatory activity in fasted male rat assessed as decrease in carrageenan-induced pleural fluid at 50 mg/kg, po after 5 hrs by Evans blue carrageenan pleural effusion assay relative to control; type: functional; in short: as §1
Rattus norvegicus [3] = assay: Antiinflammatory activity in fasted male rat assessed as decrease in carrageenan-induced pleural fluid at 100 mg/kg, po after 5 hrs by Evans blue carrageenan pleural effusion assay relative to control; type: functional; in short: as §1
Rattus norvegicus [4] = assay: Antiinflammatory activity in fasted male rat assessed as decrease in carrageenan-induced pleural fluid at 316 mg/kg, po after 5 hrs by Evans blue carrageenan pleural effusion assay relative to control; type: functional; in short: as §1
Liver microsome = assay: Drug metabolism in rat liver microsomes assessed as recovery as total extract radioactivity by TLC; type: ADME
In short: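 14C-labeled substrate (10 mg) was sonicated into 30 mL of 0.1 M Na+/K+ phosphate buffer, pH 7.4. The mixture was extracted with three portions of ether, extract radioactivity recovery was determined, and TLC was run immediately (acetone/CHCl3 2:98).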

Rattus norvegicus [5] = assay: Toxicity in adjuvant-induced arthritis Lewis Wistar rat model assessed as change in 11 day weight at 0.03 mg/kg, po treated once daily on days 18 to 22 and […]; type: organism-based; set-up: dose 0.03 mg/kg, route oral; conditions: in vivo, 264 h
In short: (§2)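 Therapeutic regimen in the adjuvant-induced arthritic rat model: compound given once daily on days 18-22 and 25-28. Dosed by gavage (10 mL/kg) as a solution or suspension in water containing 0.5% Tween 80. Groups of 8 rats (one group of 7), with vehicle-dosed negative and positive controls. Injected- and uninjected-foot edema (mL ± SD) and body-weight change (g ± SD) recorded over 11 days; p < 0.05 flagged.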

Rattus norvegicus [6] = assay: Antiinflammatory activity against adjuvant-induced arthritis in Lewis Wistar rat assessed as change in 11 day edema volume in adjuvant uninjected foot at 3.16 mg/kg, po treated once daily on days 18 to 22 and […]; type: functional; in short: as §2
Rattus norvegicus [7] = assay: Antiinflammatory activity against adjuvant-induced arthritis in Lewis Wistar rat assessed as change in 11 day edema volume in adjuvant injected foot at 0.316 mg/kg, po treated once daily on days 18 to 22 and […]; type: functional; in short: as §2
Rattus norvegicus [8] = assay: Antiinflammatory activity against adjuvant-induced arthritis in Lewis Wistar rat assessed as potency in adjuvant injected foot treated po once daily on days 18 to 22 and 25 to 28 relative to phenylbutazone
Rattus norvegicus [9] = assay: Antiinflammatory activity against adjuvant-induced arthritis in Lewis Wistar rat assessed as change in 11 day edema volume in adjuvant injected foot at 0.03 mg/kg, po treated once daily on days 18 to 22 and 25 to 28
Rattus norvegicus [10] = assay: Toxicity in adjuvant-induced arthritis Lewis Wistar rat model assessed as change in 11 day weight at 0.316 mg/kg, po treated once daily on days 18 to 22 and […]; type: organism-based; set-up: dose 0.316 mg/kg, route oral; conditions: in vivo, 264 h; in short: as §2
Rattus norvegicus [11] = assay: Antiinflammatory activity against adjuvant-induced arthritis in Lewis Wistar rat assessed as change in 11 day edema volume in adjuvant uninjected foot at 0.316 mg/kg, po treated once daily on days 18 to 22 and […]; type: functional; in short: as §2
Rattus norvegicus [12] = assay: Toxicity in adjuvant-induced arthritis Lewis Wistar rat model assessed as change in 11 day weight at 3.16 mg/kg, po treated once daily on days 18 to 22 and […]; type: organism-based; set-up: dose 3.16 mg/kg, route oral; conditions: in vivo, 264 h; in short: as §2
Rattus norvegicus [13] = assay: Antiinflammatory activity against adjuvant-induced arthritis in Lewis Wistar rat assessed as change in 11 day edema volume in adjuvant uninjected foot at 0.03 mg/kg, po treated once daily on days 18 to 22 and […]; type: functional; in short: as §2
Rattus norvegicus [14] = assay: Antiinflammatory activity in fasted male rat assessed as decrease in carrageenan-induced pleural fluid at 4 mg/kg, po after 5 hrs by Evans blue carrageenan pleural effusion assay relative to control; type: functional; conditions: for inhibition in vivo at 4 mg/kg: Rattus norvegicus, Pleural fluid, po, 5 h; in short: as §1
Rattus norvegicus [15] = assay: Antiinflammatory activity against adjuvant-induced arthritis in Lewis Wistar rat assessed as potency in adjuvant uninjected foot treated po once daily on days 18 to 22 and 25 to 28 relative to phenylbutazone
Rattus norvegicus [16] = assay: Antiinflammatory activity against adjuvant-induced arthritis in Lewis Wistar rat assessed as change in 11 day edema volume in adjuvant injected foot at 3.16 mg/kg, po treated […]; type: functional
Rattus norvegicus [17] = assay: Antiinflammatory activity in fasted male rat assessed as decrease in carrageenan-induced pleural fluid at 0.8 mg/kg, po after 5 hrs by Evans blue carrageenan pleural effusion assay relative to control; type: functional; conditions: for inhibition in vivo at 0.8 mg/kg: Rattus norvegicus, Pleural fluid, po, 5 h; in short: as §1
Rattus norvegicus [18] = assay: Antiinflammatory activity in fasted male rat assessed as decrease in carrageenan-induced pleural fluid at 300 mg/kg, po after 5 hrs by Evans blue carrageenan pleural effusion assay relative to control; type: functional; in short: as §1
Rattus norvegicus [19] = assay: Antiinflammatory activity in fasted male rat assessed as decrease in carrageenan-induced pleural fluid at 60 mg/kg, po after 5 hrs by Evans blue carrageenan pleural effusion assay relative to control; type: functional; in short: as §1
Rattus norvegicus [20] = assay: Antiinflammatory activity against adjuvant-induced arthritis in Lewis Wistar rat assessed as change in 11 day edema volume in adjuvant injected foot at 0.0031 mg/kg, po treated once daily on days 18 to 22 and […]; type: functional; in short: as §2
Rattus norvegicus [21] = assay: Toxicity in adjuvant-induced arthritis Lewis Wistar rat model assessed as change in 11 day weight at 0.0031 mg/kg, po treated once daily on days 18 to 22 and 25 to 28; conditions: in vivo, 264 h
Rattus norvegicus [22] = assay: Antiinflammatory activity against adjuvant-induced arthritis in Lewis Wistar rat assessed as change in 11 day edema volume in adjuvant uninjected foot at 0.0316 mg/kg, po treated once daily on days 18 to 22 and […]; type: functional; in short: as §2
Rattus norvegicus [23] = assay: Antiinflammatory activity against adjuvant-induced arthritis in Lewis Wistar rat assessed as change in 11 day edema volume in adjuvant injected foot at 0.0316 mg/kg, po treated […]; type: functional
Rattus norvegicus [24] = assay: Antiinflammatory activity against adjuvant-induced arthritis in Lewis Wistar rat assessed as change in 11 day edema volume in adjuvant uninjected foot at 0.0031 mg/kg, po […]; type: functional
Rattus norvegicus [25] = assay: Toxicity in adjuvant-induced arthritis Lewis Wistar rat model assessed as change in 11 day weight at 0.0316 mg/kg, po treated once daily on days 18 to 22 and 25 to 28; conditions: in vivo, 264 h
Rattus norvegicus [26] = assay: Antiinflammatory activity against adjuvant-induced arthritis in Lewis Wistar rat assessed as change in 11 day edema volume in adjuvant uninjected foot at 10 mg/kg, po […]; type: functional
Rattus norvegicus [27] = assay: Antiinflammatory activity against adjuvant-induced arthritis in Lewis Wistar rat assessed as change in 11 day edema volume in adjuvant uninjected foot at 31.6 mg/kg, po treated once daily on days 18 to 22 and […]; type: functional; in short: as §2
Rattus norvegicus [28] = assay: Antiinflammatory activity against adjuvant-induced arthritis in Lewis Wistar rat assessed as change in 11 day edema volume in adjuvant injected foot at 10 mg/kg, po treated once daily on days 18 to 22 and […]; type: functional; in short: as §2
Rattus norvegicus [29] = assay: Toxicity in adjuvant-induced arthritis Lewis Wistar rat model assessed as change in 11 day weight at 10 mg/kg, po treated once daily on days 18 to 22 and […]; type: organism-based; set-up: dose 10 mg/kg, route oral; conditions: in vivo, 264 h; in short: as §2
Rattus norvegicus [30] = assay: Antiinflammatory activity in fasted male rat assessed as decrease in carrageenan-induced pleural fluid at 2 mg/kg, po after 5 hrs by Evans blue carrageenan pleural effusion assay relative to control; type: functional; in short: as §1
Rattus norvegicus [31] = assay: Toxicity in adjuvant-induced arthritis Lewis Wistar rat model assessed as change in 11 day weight at 31.6 mg/kg, po treated once daily on days 18 to 22 and 25 to 28; conditions: in vivo, 264 h
Rattus norvegicus [32] = assay: Antiinflammatory activity in fasted male rat assessed as decrease in carrageenan-induced pleural fluid at 20 mg/kg, po after 5 hrs by Evans blue carrageenan pleural effusion assay relative to control; type: functional; in short: as §1
Rattus norvegicus [33] = assay: Antiinflammatory activity against adjuvant-induced arthritis in Lewis Wistar rat assessed as change in 11 day edema volume in adjuvant injected foot at 31.6 mg/kg, po treated […]; type: functional

`O=C(c1ccccc1)c1cccc2c1NCC2` was tested, and the inhibition in vivo at 10 mg/kg (Rattus norvegicus [1]) was 14.5% and the inhibition in vivo at 50 mg/kg (Rattus norvegicus [2]) was 35.5%.

Molecule `O=C(O)c1cccc2c1NCC2` has an inhibition in vivo at 100 mg/kg (Rattus norvegicus [3]) of 12.6%.

In the case of `O=C1Nc2c(cccc2C(=O)c2ccccc2)C1=O`, the inhibition in vivo at 316 mg/kg (Rattus norvegicus [4]) is reported as 18.4%.

Work on `O=C(c1ccccc1)c1cccc2cc[nH]c12` yielded a Drug recovery (Liver microsome) of 16%.

Work on `O=C(c1cccc2c1NCC2)[14c]1[14cH][14cH][14cH][14cH][14cH]1` yielded a Drug recovery (Liver microsome) of 49%.

`CCOC(=O)Cc1cccc(C(=O)c2ccccc2)c1N` gave an Activity (Rattus norvegicus [5]) of 11 g, an Activity (Rattus norvegicus [6]) of -0.1 mL and an Activity (Rattus norvegicus [7]) of -0.1 mL. For the same molecule, the “fold change (FC)” value (Rattus norvegicus [8]) was 10.9, the Activity (Rattus norvegicus [9]) was 0.4 mL and the Activity (Rattus norvegicus [10]) was 10 g. It also gave an Activity (Rattus norvegicus [11]) of 0.1 mL, an Activity (Rattus norvegicus [12]) of 13 g and an Activity (Rattus norvegicus [13]) of 0.6 mL. The inhibition in vivo at 4 mg/kg (Rattus norvegicus [14]) was 37.3%, the “fold change (FC)” value (Rattus norvegicus [15]) was 5.1 and the Activity (Rattus norvegicus [16]) was -0.6 mL. It also gave an inhibition in vivo at 0.8 mg/kg (Rattus norvegicus [17]) of 26.9%.

With `O=C1Cc2cccc(C(=O)c3ccccc3)c2N1` the inhibition in vivo at 300 mg/kg (Rattus norvegicus [18]) was 17.5% and the inhibition in vivo at 60 mg/kg (Rattus norvegicus [19]) was 11.1%.

Work on `Nc1c(CC(=O)[O-])cccc1C(=O)c1ccccc1.[Na+]` [AMFENAC SODIUM] yielded an Activity (Rattus norvegicus [20]) of 0.2 mL, an Activity (Rattus norvegicus [21]) of 12 g and an Activity (Rattus norvegicus [22]) of 0.4 mL. The Activity (Rattus norvegicus [7]) was -0.3 mL, the “fold change (FC)” value (Rattus norvegicus [8]) was 14.2 and the Activity (Rattus norvegicus [23]) was 0.2 mL. The Activity (Rattus norvegicus [10]) was 3 g, the Activity (Rattus norvegicus [24]) was 0.6 mL and the Activity (Rattus norvegicus [11]) was -0.2 mL. For the same molecule, the Activity (Rattus norvegicus [25]) was 6 g, the “inhibition (INH)” value (Rattus norvegicus [14]) was 33.3% and the “fold change (FC)” value (Rattus norvegicus [15]) was 23.9. The “inhibition (INH)” value (Rattus norvegicus [17]) was 11.1%.

Work on `Nc1c(CC(=O)O)cccc1C(=O)c1ccccc1` [AMFENAC] yielded an inhibition in vivo at 4 mg/kg (Rattus norvegicus [14]) of 33.8% and an inhibition in vivo at 0.8 mg/kg (Rattus norvegicus [17]) of 10.3%.

Molecule `CC(=O)Oc1ccccc1C(=O)O` [ASPIRIN] has an inhibition in vivo at 316 mg/kg (Rattus norvegicus [4]) of 31.6%.

Molecule `CCCCC1C(=O)N(c2ccccc2)N(c2ccccc2)C1=O` [PHENYLBUTAZONE] has an inhibition in vivo at 10 mg/kg (Rattus norvegicus [1]) of 10.5%, an inhibition in vivo at 50 mg/kg (Rattus norvegicus [2]) of 24.2% and an Activity (Rattus norvegicus [6]) of 0 mL. The Activity (Rattus norvegicus [26]) was -0.2 mL, the Activity (Rattus norvegicus [7]) was 0.4 mL and the Activity (Rattus norvegicus [27]) was -0.4 mL. The Activity (Rattus norvegicus [28]) was -0.5 mL, the Activity (Rattus norvegicus [10]) was 8 g and the Activity (Rattus norvegicus [29]) was 20 g. The Activity (Rattus norvegicus [11]) was 0.4 mL, the inhibition in vivo at 2 mg/kg (Rattus norvegicus [30]) was 0% and the inhibition in vivo at 100 mg/kg (Rattus norvegicus [3]) was 31%. It also gave an Activity (Rattus norvegicus [12]) of 8 g, an Activity (Rattus norvegicus [31]) of 26 g and an Activity (Rattus norvegicus [16]) of -0.3 mL. For the same molecule, the inhibition in vivo at 20 mg/kg (Rattus norvegicus [32]) was 19.4% and the Activity (Rattus norvegicus [33]) was -0.9 mL.
